Measurements from different studies.
Target: Serine/threonine-protein kinase tousled-like 2 (TLK2, Homo sapiens, UniProt Q86UE8)

SMILES | test | conditions | endpoint | value
O=C1NC(=O)c2cc(Nc3ccc(F)cc3)c(Nc3ccc(F)cc3)cc21 | cell-free assay | 0.5 µM | remaining signal | 93.5%
O=C1NC(c2ccccn2)Sc2ccccc21 (stereo not drawn) | cell-free assay, competition with immobilised ligand | 1 µM | remaining binding | 96%
Cc1cnc(NC2CCOCC2)nc1-n1cnc(C(=O)NC(CN)c2cc(F)cc(Cl)c2)c1 (stereo not drawn) | enzyme activity, inhibitor, radiometric | 1 µM | remaining activity | 100%
CC(C)(C)c1nc(-c2cccc(NS(=O)(=O)c3c(F)cccc3F)c2F)c(-c2ccnc(N)n2)s1 | enzyme activity, inhibitor, radiometric | 1 µM | remaining activity | 96%
CCCOc1ccc(OC)c(F)c1C(=O)c1ccc(C(=O)N[C@@H]2CNC[C@H]2NC(=O)c2ccc3[nH]ncc3c2)cc1 | enzyme activity, inhibitor | 10 µM | remaining activity | 90%
CCN(CC)c1ccc(C2=NNC(=O)CC2C)cc1[N+](=O)[O-] (stereo not drawn) | enzyme activity, inhibitor | 10 µM | remaining activity | 82%
CNC(=O)Nc1ccc2c(c1)CC[C@@]21OC(=O)N(CC(=O)N(Cc2ccc(F)cc2)[C@@H](C)C(F)(F)F)C1=O | cell-free assay, competition with immobilised ligand | 1 µM | remaining binding | 100%
O=C(Nc1cnn(-c2csc(C(=O)NC3COC3)c2)c1)Nc1c(F)cccc1Cl | enzyme activity, inhibitor | 5 µM | remaining activity | 109%
C[C@H](c1ccc(F)cc1)N(Cc1cccc(C(=O)O)c1)C(=O)c1cnc2ccccc2c1 | cell-free assay, competition with immobilised ligand | 1 µM | remaining binding | 97%
CCCCNc1ncc2c(-c3ccc(F)cc3)nn(C[C@H]3CC[C@H](N)CC3)c2n1 | target engagement in cells, inhibitor, chemoproteomics | 20 mM | inhibition | -20.7%
O=C(Nc1cnn(-c2csc(C(=O)NC3COC3)c2)c1)Nc1ccccc1Cl | enzyme activity, inhibitor | 5 µM | remaining activity | 99.1%
Cc1ccc(C(=O)NCc2ccsc2)cc1C#Cc1cn(C(C)C)c2ncnc(N)c12 | enzyme activity, inhibitor | 1 µM | activity vs control | 97%
CNC(=O)c1cc(Oc2ccc(NC(=O)Nc3ccc(Cl)c(C(F)(F)F)c3)cc2)ccn1 | enzyme activity, inhibitor | 10 µM | inhibition | -1%
CCCOc1ccc([C@H]2[C@H](C(=O)O)[C@@H](c3ccc4c(c3)OCO4)CN2CC(=O)Nc2c(CC)cccc2CC)cc1 | cell-free assay, competition with immobilised ligand | 1 µM | remaining binding | 94%
Cc1cc(NC(=O)c2cccc3cc(-c4cccc5[nH]nc(N)c45)ccc23)ccc1F | enzyme activity, inhibitor | 0.1 µM | activity vs control | 100%
C[C@@H](c1cccc(C#N)c1)n1cc(Cl)cc(C(N)=O)c1=N | cell-free assay, competition with immobilised ligand | 1 µM | remaining binding | 100%
COc1cc2c(N3CCN(C(=O)Nc4ccc(OC(C)C)cc4)CC3)ncnc2cc1OCCCN1CCCCC1 | cell-free assay | 0.5 µM | remaining signal | 96.2%
COc1cccc2c(NCc3ccccc3)nc(-n3c(N)nc4ccccc43)nc12 | target engagement in cells, inhibitor, chemoproteomics | 20 mM | inhibition | -7.5%
COc1cc(Cl)c(C(=O)N[C@@H](CN[C@H]2CC[C@@H](N)CC2)Cc2ccc(C#N)cc2)cc1-c1ccc(CN[C@H](C)c2ccc(C)cc2)o1 | enzyme activity, inhibitor | 1 µM | remaining activity | 94%
O=C(Nc1cccnn1)N1CC(C/C=C/c2cncc(Oc3ccc(C(F)(F)F)cn3)n2)C1 | cell-free assay, competition with immobilised ligand | 1 µM | remaining binding | 100%
C[S+]([O-])c1ccc(-c2nc(-c3ccncc3)c(-c3ccc(F)cc3)[nH]2)cc1 (stereo not drawn) | cell-free assay | 0.5 µM | remaining signal | 96.5%
